In ChEMBL document CHEMBL1142735, “Discovery of a new series of centrally active tricyclic isoxazoles combining serotonin (5-HT) reuptake inhibition with alpha2-adrenoceptor blocking activity” (J Med Chem, 2005):
pKi: −log10 of the molar value.

Key:
[1] = molecular target: T1, Sodium-dependent serotonin transporter (Homo sapiens, UniProt P31645); test: Inhibition of [3H]- paroxetine binding to 5-HTT receptor, serotonin transporter
Procedure, shortened: (§1)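 Human platelet membranes (50 µg protein) in 50 mM Tris-HCl pH 7.4 with 120 mM NaCl and 5 mM KCl. Competition against [3H]paroxetine (0.5 nM), 60 min at 25 °C. Nonspecific binding defined with imipramine (1 µM). Filtration over 0.1% PEI-presoaked GF/B, washed with incubation buffer. Sigmoidal fit of specific binding; Ki via Cheng-Prusoff.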

Rattus norvegicus [2] = test: Effective dose for reversal of medetomidine-Induced loss of righting was determined by oral administration; format: functional
Procedure, shortened: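 Oral pretreatment of overnight-fasted male Wistar rats (200-250 g), then medetomidine 0.10 mg/kg iv (reversal means no loss of righting) or pCA 5 mg/kg sc (excitation scored 0-3 over 15 min from 45 min after pCA; inhibition means score <2). Doses taken from a geometric series.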

[3] = molecular target: T2, Adrenergic receptor alpha-1 (Homo sapiens, UniProt P35348+P25100+P35368); test: Inhibition of [3H]- prazosin binding to alpha-1 adrenergic receptor; format: protein assay
T2 sequence (P35348 whole entry): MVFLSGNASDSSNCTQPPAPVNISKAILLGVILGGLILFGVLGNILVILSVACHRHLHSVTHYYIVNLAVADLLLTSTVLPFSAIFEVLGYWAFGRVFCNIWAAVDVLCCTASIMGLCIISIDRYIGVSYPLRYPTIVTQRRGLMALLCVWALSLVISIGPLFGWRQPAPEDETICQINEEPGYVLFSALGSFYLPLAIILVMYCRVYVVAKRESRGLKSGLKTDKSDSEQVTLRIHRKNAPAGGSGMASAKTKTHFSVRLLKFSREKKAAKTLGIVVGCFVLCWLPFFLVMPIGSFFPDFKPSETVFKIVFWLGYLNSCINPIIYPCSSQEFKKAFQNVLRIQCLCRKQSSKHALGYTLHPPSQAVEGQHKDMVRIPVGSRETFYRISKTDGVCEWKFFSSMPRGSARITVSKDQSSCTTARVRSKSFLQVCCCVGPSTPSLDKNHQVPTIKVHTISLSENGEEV
T2 sequence (P25100 whole entry): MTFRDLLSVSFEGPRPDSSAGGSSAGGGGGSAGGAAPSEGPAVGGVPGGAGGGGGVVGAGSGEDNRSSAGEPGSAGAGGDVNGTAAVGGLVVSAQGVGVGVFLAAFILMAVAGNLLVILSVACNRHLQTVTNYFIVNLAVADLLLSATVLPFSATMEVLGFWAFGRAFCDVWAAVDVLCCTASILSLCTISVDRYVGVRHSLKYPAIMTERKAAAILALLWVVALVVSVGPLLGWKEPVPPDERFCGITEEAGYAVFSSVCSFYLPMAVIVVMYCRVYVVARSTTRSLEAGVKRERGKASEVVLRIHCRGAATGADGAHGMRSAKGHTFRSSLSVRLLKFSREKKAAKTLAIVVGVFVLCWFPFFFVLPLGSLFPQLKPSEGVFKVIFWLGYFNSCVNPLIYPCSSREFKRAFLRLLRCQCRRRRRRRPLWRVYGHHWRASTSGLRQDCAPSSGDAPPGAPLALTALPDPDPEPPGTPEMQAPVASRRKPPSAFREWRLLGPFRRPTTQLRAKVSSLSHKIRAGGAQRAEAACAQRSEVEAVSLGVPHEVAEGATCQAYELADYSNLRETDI
T2 sequence (P35368 whole entry): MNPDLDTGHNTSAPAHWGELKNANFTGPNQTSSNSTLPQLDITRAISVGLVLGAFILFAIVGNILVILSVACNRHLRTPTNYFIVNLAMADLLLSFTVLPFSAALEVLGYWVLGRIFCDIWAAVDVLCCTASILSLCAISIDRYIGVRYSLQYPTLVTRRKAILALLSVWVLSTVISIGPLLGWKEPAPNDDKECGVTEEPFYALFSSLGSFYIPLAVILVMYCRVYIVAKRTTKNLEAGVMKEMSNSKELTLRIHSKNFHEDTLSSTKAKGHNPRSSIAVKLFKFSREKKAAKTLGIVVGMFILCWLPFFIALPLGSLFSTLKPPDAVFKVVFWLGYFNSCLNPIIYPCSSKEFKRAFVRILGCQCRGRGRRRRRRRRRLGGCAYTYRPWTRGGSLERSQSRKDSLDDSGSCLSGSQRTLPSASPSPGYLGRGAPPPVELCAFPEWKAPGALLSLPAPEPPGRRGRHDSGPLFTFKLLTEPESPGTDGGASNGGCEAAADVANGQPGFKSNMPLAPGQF
Procedure, shortened: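 Radioligand competition binding on membranes from cell lines carrying the human target, incubated with the labelled ligand under optimized conditions. Separation by filtration, except α1A and D3, which used scintillation proximity assay.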

[4] = molecular target: T3, Alpha-2C adrenergic receptor (Homo sapiens, UniProt P18825); test: Binding affinity for alpha-2C-adrenergic receptor
T3 sequence (P18825 whole entry): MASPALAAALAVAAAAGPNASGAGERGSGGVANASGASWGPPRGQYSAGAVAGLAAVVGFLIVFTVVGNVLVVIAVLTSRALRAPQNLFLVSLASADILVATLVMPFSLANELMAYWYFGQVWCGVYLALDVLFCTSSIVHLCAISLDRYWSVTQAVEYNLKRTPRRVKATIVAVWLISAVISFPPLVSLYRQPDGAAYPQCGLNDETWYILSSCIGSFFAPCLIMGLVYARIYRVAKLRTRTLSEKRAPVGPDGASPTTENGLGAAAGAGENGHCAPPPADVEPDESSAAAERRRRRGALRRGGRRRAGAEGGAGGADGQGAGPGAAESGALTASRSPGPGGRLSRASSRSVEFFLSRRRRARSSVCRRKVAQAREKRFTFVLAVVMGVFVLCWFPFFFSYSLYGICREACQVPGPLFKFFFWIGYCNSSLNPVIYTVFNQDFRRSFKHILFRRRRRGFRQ
Procedure, shortened: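 Human alpha2C receptor stably expressed in CHO cell membranes (5-10 µg protein) in 25 mM glycylglycine, pH 7.6. Competition against [3H]rauwolscine (1 nM), 30 min at 25 °C. Nonspecific binding defined with spiroxatrine (1 µM). Rapid filtration over GF/B, washed with ice-cold 50 mM Tris-HCl pH 8.0, scintillation counting. Sigmoidal curves fitted; Ki by Cheng-Prusoff.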

[5] = molecular target: T1, Sodium-dependent serotonin transporter; test: Binding affinity for serotonin transporter; format: functional, Rattus norvegicus; procedure, shortened: as §1
Rattus norvegicus [6] = test: Effective dose for antagonism ofpCA-Induced excitation was determined by subcutaneous administration; format: functional; conditions: sc
Procedure, shortened: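 Male Wistar rats (200-250 g), fasted overnight, given test compound or solvent sc before challenge. Loss of righting induced by medetomidine 0.10 mg/kg iv; reversal means no loss of righting. Excitation induced by pCA 5 mg/10 mL/kg sc and scored 0-3 over 15 min starting 45 min after pCA; inhibition means score <2.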

T1 sequence (P31645 whole entry): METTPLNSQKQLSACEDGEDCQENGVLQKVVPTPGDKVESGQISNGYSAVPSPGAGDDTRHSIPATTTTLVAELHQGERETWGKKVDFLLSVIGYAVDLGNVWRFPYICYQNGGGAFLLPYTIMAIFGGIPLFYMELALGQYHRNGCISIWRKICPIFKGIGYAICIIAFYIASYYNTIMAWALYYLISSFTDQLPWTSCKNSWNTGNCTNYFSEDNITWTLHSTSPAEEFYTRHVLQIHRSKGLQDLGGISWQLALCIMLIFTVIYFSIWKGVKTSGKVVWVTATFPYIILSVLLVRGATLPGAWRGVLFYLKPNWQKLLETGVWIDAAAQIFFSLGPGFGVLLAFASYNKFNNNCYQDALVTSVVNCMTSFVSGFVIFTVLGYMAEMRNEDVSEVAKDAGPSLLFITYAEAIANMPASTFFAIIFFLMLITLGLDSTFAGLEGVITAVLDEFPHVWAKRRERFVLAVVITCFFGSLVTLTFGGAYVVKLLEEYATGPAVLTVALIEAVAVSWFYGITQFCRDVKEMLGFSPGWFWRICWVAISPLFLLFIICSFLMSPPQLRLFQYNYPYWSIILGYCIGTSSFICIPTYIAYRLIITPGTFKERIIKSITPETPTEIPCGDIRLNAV

Structure (SMILES) | pKi [1] | ED50 (Rattus norvegicus [2]) [mg/kg] | Ki [3] [nM] | pKi [4] | pKi [5] | ED50 (Rattus norvegicus [6]) [mg/kg]
COc1cc2c(cc1OC)C1=NO[C@@H](CN3CCN(C/C=C/c4ccccc4)CC3)[C@@H]1CO2 | 8.92 | 1.3 | > 1000 |  |  | 
COc1cc2c(cc1OC)C1=NO[C@@H](CN3CCN(C/C=C(\C)c4ccccc4)CC3)[C@@H]1CO2 |  |  | > 1000 | 9.22 | 8.00 | 
COc1cc2c(cc1OC)C1=NO[C@@H](CN3CCN(C/C(C)=C/c4ccccc4)CC3)[C@@H]1CO2 |  | 0.63 | 380 |  |  | 
COc1cc2c(cc1OC)C1=NO[C@@H](CN3CCN(Cc4ccc5ccccc5c4)CC3)[C@@H]1CO2 | 8.77 |  | > 1000 | 8.51 | 8.77 | 0.08
